This passage reports cytotoxicity results from ChEMBL document CHEMBL4513216, “Probing the Open Global Health Chemical Diversity Library for Multistage-Active Starting Points for Next-Generation Antimalarials” (ACS Infect Dis, 2020).

The data set is described as follows: Toxicity liver stage against HepG2, at 10uM. To be noted: human, HepG2-A16-CD81EGFP cells; read-out: INHIBITION
Also on record: test concentration 10 uM, cell line HepG2-A16-CD81EGFP. In kind it is cell-based. In outline:
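Uninfected HepG2-A16-CD81EGFP cells, 3 × 10^3 per well, 1536-well, plated on prespotted compound at 10 μM final, parasite-free screening media added to match infected plates; puromycin 10 μM positive, DMSO 0.5% negative; run in parallel with 48 h PbLuc assay at 37 °C, 5% CO2; viability by CellTiter-Glo luminescence, normalized to controls.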

Turning to `O=C1CCC2(CCCN(c3ncnc4[nH]cnc34)C2)CN1CCCO` (centres undefined), the cytotoxicity at 10 µM was -2.09%.
Under `CCn1ncc2c1C(COCC1CC1)CN(C(=O)c1ccncn1)C2` (centres undefined) stands -74.8%.
Turning to `CC(=O)N1CCC2(CC1)c1ncc(-c3ccc(F)cc3)n1CCN2C`, the cytotoxicity at 10 µM was -101%.
`CN(Cc1nnc(-c2cccs2)o1)Cc1nc2c(s1)CCCC2`: the cytotoxicity at 10 µM was 2.4%.
The value for `Cc1ccc(C(=O)N2CCCC(Nc3ccc(F)cc3)C2)cc1` (centres undefined) was -3.53%; that for `Cc1nn(C)c2nc(-c3ccccn3)nc(NCCCOC(C)C)c12` was 1.5%; that for `CN(C)CCn1ccnc1C1CCN(C(=O)CCc2cccnc2)CC1` was -2.21%.
As for `COC(=O)C1CCN(C(=O)c2ccc(N(C)S(C)(=O)=O)c(C)c2)CC1`, the cytotoxicity at 10 µM was -1.18%.
Consider `O=C(COCCOc1ccccc1)N1CCCC(n2ccnc2)C1` (centres undefined), for which the cytotoxicity at 10 µM is -19.6%.
On to `CC(C)CN1CCC2(CC1)C(=O)Nc1ccc(C(=O)NC(C)C)cc12`, for which the cytotoxicity at 10 µM is -13.9%.
Take `COc1cc(-c2noc(C(CC(C)C)N3CCCCC3=O)n2)ccn1` (centres undefined): the cytotoxicity at 10 µM was -60.8%.
For `COCCN1CCC12CCN(c1ncccn1)C2` (centres undefined), the cytotoxicity at 10 µM turned out to be 9.76%.
As for `Cc1ccc(C(=O)N2CCc3ncc(Cn4cccn4)n3CC2)o1`, the cytotoxicity at 10 µM worked out at 2.31%.
As to `CS(=O)(=O)CCC(=O)Nc1cc(F)ccc1OCC1CCCO1` (centres undefined), the cytotoxicity at 10 µM is 3.41%.
`COC(=O)c1ccc(N2CCN(C(=O)c3cnccn3)C(C)C2)cc1` (centres undefined): the cytotoxicity at 10 µM was -12.9%.
`CCNC(=O)N1CCc2ccc(NC(=O)NCC3CC3)cc21`: the cytotoxicity at 10 µM was 3.53%.
In the case of `CS(=O)(=O)N1C[C@H]2CCCN(Cc3nccs3)[C@H]2C1`, the cytotoxicity at 10 µM is -1.65%.
With `Cn1nnc2c(N3CC(C(=O)NCc4ccccc4F)C3)ncnc21`, the cytotoxicity at 10 µM worked out at 0.447%.
With `C=Cc1cccc(CN2C[C@@H](CN(C)CC)[C@@H](CO)C2)c1`, the cytotoxicity at 10 µM was -6.63%.
Under `Cc1nc(C)c(CC(=O)N2CCC(c3ccn4nccc4n3)CC2)s1` stands -0.743%.
As to `COc1cc(F)c(NC(=O)N(C)Cc2cc(C)on2)cc1F`, the cytotoxicity at 10 µM is -4.25%.
Turning to `CCN(C(=O)CN1CCCC1Cc1ccccc1)c1ccccc1` (centres undefined), the cytotoxicity at 10 µM is 0.686%.
In the case of `CCCOc1ccc2ccccc2c1CN1CC[C@@]2(O)CCNC[C@H]2C1`, the cytotoxicity at 10 µM was -148%.
As for `Cn1ccnc1CCNS(=O)(=O)c1cccc(Br)c1`, the cytotoxicity at 10 µM was found to be 4.95%.
The value for `Fc1cccc(-c2nc(CN3CCCC(Cn4cncn4)C3)co2)c1` (centres undefined) was -12.5%; that for `CCCc1n[nH]c(C2CN(CCCOc3ccccc3)CCO2)n1` (centres undefined) was -0.409%; that for `CC(C)(C)c1ccc(=O)n(CN2CCCC(C(F)(F)F)C2)n1` (centres undefined) was -2.19%.
Turning to `O=C(O)C1(Cc2ccc(-c3cccs3)cc2)CCNC1` (centres undefined), the cytotoxicity at 10 µM is -0.74%.
As to `CCNc1c(NC(=O)C2CC2)c(=O)oc2ccccc12`, the cytotoxicity at 10 µM was -5.99%.
Turning to `CCOc1c(Br)cc(CNC(C)c2nnc3n2CCC3)cc1OC` (centres undefined), the cytotoxicity at 10 µM was -40.9%.
`Cc1noc(CC2CCN(C(=O)C(c3ccccc3C)N(C)C)CC2)n1` (centres undefined): the cytotoxicity at 10 µM amounted to 1.86%.
As for `OCCNc1nc(NCCc2ccccc2)nc2nccnc12`, the cytotoxicity at 10 µM amounted to 5.91%.
Take `CCn1nc(C)c2ncnc(NCC(=O)N3CCOCC3)c21`: the cytotoxicity at 10 µM worked out at 3.54%.
The value for `OC(CN1CCCCCCC1)c1ccc(OC(F)(F)F)cc1` (centres undefined) was -11.2%; that for `CSc1nnc(CC2CCN(C(=O)COc3cccnc3)CC2)n1C` was -45.9%.
As to `Cc1nccn1[C@@H]1CC[C@@H](N(C)S(=O)(=O)c2ccc(F)cc2)[C@H]1O`, the cytotoxicity at 10 µM was -0.535%.
Regarding `CCOC(=O)N1CCNC(c2cccs2)C1` (centres undefined), the cytotoxicity at 10 µM was -147%.
Take `CCn1cnnc1C1CCN(C(=O)c2cccc(C)c2C)CC1`: the cytotoxicity at 10 µM was -3.61%.
As to `COc1ccc(OCCCN(C)C(=O)C2CCCN2C(N)=O)cc1` (centres undefined), the cytotoxicity at 10 µM was determined as 1.7%.
